From ChEMBL document CHEMBL3351250, “Modified salicylanilide and 3-phenyl-2H-benzo[e][1,3]oxazine-2,4(3H)-dione derivatives as novel inhibitors of osteoclast differentiation and bone resorption” (J Med Chem, 2014)

Assays:
RAW264.7 [1] = assay: Inhibition of RANKL-induced osteoclastogenesis in mouse RAW264.7 cells assessed as TRAP+ multinucleated cells level at 10 uM incubated for 4 days by TRAP staining assay; assay type: functional; design: scale not given: the % may be the effect or the level left
In short: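 Cells plated at 1 × 10³ (96-well) or 5 × 10⁴ (48-well) in α-MEM with 10% FBS, 2 mM […], 100 ng/mL recombinant murine RANKL and compound for 4 days; medium changed on day 2. Fixed in acetone/citrate/formaldehyde for 5 min and TRAP-stained. TRAP⁺ cells with >5 nuclei counted by light microscopy, expressed as % of the RANKL-only group.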

[2] = Cytotoxicity against mouse RAW264.7 cells assessed as survival rate at 10 uM after 24 hrs by MTT assay; assay type: cell-based; conditions: read-out: Activity
In short: (§1)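 Cells at 1 × 10⁴/well in DMEM + 10% FBS, exposed to compounds for 24 h at 37 °C, 5% CO₂. After PBS washes, MTT (0.5 mg/mL in medium) added for 1 h at 37 °C; formazan dissolved in DMSO, absorbance read at 540 nm. Viability expressed as % of DMSO control; CC₅₀ is the concentration giving 50% loss of mean viability (N = 3).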

[3] = Cytotoxicity against mouse RAW264.7 cells assessed as reduction in survival rate after 24 hrs by MTT assay; assay type: cell-based; in short: as §1
RAW264.7 [4] = assay: Inhibition of RANKL-induced osteoclastogenesis in mouse RAW264.7 cells assessed as reduction in TRAP activity incubated for 4 days by TRAP staining assay; assay type: functional, cell-based; conditions: RAW264.7, 96 h
In short: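 RAW264.7 cells were RANKL-differentiated (100 ng/mL recombinant soluble murine RANKL in α-MEM/10% FBS, compounds at various concentrations, 4 days, medium changed day 2). TRAP activity was read with 2 mg/mL 4-nitrophenyl phosphate in 0.09 M citrate buffer for 15 min at 37 °C, stopped with 0.1 N NaOH. Expressed as % of RANKL-only; IC50 is 50% inhibition.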

RAW264.7 [5] = assay: Inhibition of RANKL-induced osteoclastogenesis in mouse RAW264.7 cells assessed as TRAP+ multinucleated cells level incubated for 4 days by TRAP staining assay; assay type: functional, cell-based; conditions: RAW264.7, 96 h
In short: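 RAW264.7 cells in α-MEM with 10% FBS, 2 mM […], 100 ng/mL recombinant soluble murine RANKL and a range of compound concentrations for 4 days, with medium changed on day 2. Cells fixed in acetone/citrate/formaldehyde for 5 min and TRAP-stained. Cells with >5 nuclei counted by light microscopy and expressed as % of RANKL-only; IC50 is 50% inhibition.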

COc1ccc(C(=O)Nc2ccc(Cl)cc2F)c(O)c1
Activity (RAW264.7 [1]): 23.8% | viability at 24 h, 10 µM [2]: 103% | CC50 at 24 h [3]: 32.3 µM

COc1ccc(C(=O)Nc2ccc(-c3ccc(F)cc3F)cc2F)c(O)c1
Activity (RAW264.7 [1]): 50.1% | viability at 24 h, 10 µM [2]: 64.5% | CC50 at 24 h [3]: 26.3 µM

O=C(Nc1ccc(I)cc1F)c1ccccc1
Activity (RAW264.7 [1]): 76.8% | viability at 24 h, 10 µM [2]: 105% | CC50 at 24 h [3]: > 40 µM

O=C(Nc1ccc(Cl)cc1F)c1ccccc1O
Activity (RAW264.7 [1]): 49.4% | viability at 24 h, 10 µM [2]: 93% | IC50 (RAW264.7 [4]): 12.5 µM | IC50 (RAW264.7 [5]): 10 µM | CC50 at 24 h [3]: 23.2 µM

COc1ccc(C(=O)Nc2ccc(I)cc2F)c(O)c1
Activity (RAW264.7 [1]): 39.4% | viability at 24 h, 10 µM [2]: 94.4% | CC50 at 24 h [3]: 27.6 µM

COc1ccc(C(=O)Nc2ccc(I)cc2F)cc1
Activity (RAW264.7 [1]): 89.3% | viability at 24 h, 10 µM [2]: 91.4% | CC50 at 24 h [3]: 32.8 µM

COc1ccc(C(=O)Nc2ccc(-c3ccc(Cl)cc3F)cc2F)c(O)c1
Activity (RAW264.7 [1]): 60.6% | viability at 24 h, 10 µM [2]: 44.5%

COc1ccc(C(=O)Nc2ccc(I)cc2F)c(OCc2ccc(F)cc2F)c1
Activity (RAW264.7 [1]): 51.3% | viability at 24 h, 10 µM [2]: 104% | CC50 at 24 h [3]: 36.8 µM

O=C(Nc1ccc(F)cc1F)c1ccccc1OCc1ccc(F)cc1F
Activity (RAW264.7 [1]): 97.6% | viability at 24 h, 10 µM [2]: 101% | CC50 at 24 h [3]: > 40 µM

O=c1oc2ccccc2c(=O)n1-c1ccc(F)cc1F
Activity (RAW264.7 [1]): 82.5% | viability at 24 h, 10 µM [2]: 88.8% | CC50 at 24 h [3]: > 40 µM

COc1ccc(C(=O)O)c(O)c1 [4-METHOXYSALICYLIC ACID]
Activity (RAW264.7 [1]): 79.6% | viability at 24 h, 10 µM [2]: 99.4% | CC50 at 24 h [3]: > 40 µM

COc1ccc2c(=O)n(-c3ccc(F)cc3F)c(=O)oc2c1
Activity (RAW264.7 [1]): 67.5% | viability at 24 h, 10 µM [2]: 90.9% | CC50 at 24 h [3]: > 40 µM

O=C(Nc1ccc(F)cc1F)c1ccccc1O
Activity (RAW264.7 [1]): 85.2% | viability at 24 h, 10 µM [2]: 76.1% | CC50 at 24 h [3]: 38.4 µM

O=C(Nc1ccc(Cl)cc1F)c1ccccc1OCc1ccc(F)cc1F
Activity (RAW264.7 [1]): 74.6% | viability at 24 h, 10 µM [2]: 107% | CC50 at 24 h [3]: > 40 µM

O=C(Nc1ccc(-c2ccc(Cl)cc2F)cc1F)c1ccccc1O
Activity (RAW264.7 [1]): 84.8% | viability at 24 h, 10 µM [2]: 90.9% | CC50 at 24 h [3]: 27.2 µM

COc1ccc(C(=O)Nc2ccc(-c3ccc(Cl)cc3Cl)cc2F)c(O)c1
Activity (RAW264.7 [1]): 92.5% | viability at 24 h, 10 µM [2]: 102% | CC50 at 24 h [3]: > 40 µM

COc1ccccc1C(=O)Nc1ccc(I)cc1F
Activity (RAW264.7 [1]): 106.6% | viability at 24 h, 10 µM [2]: 95.4% | CC50 at 24 h [3]: > 40 µM

O=C(O)c1ccccc1O [SALICYLIC ACID]
CC50 at 24 h [3]: > 40 µM

O=C(Nc1ccc(Cl)cc1F)c1ccccc1
Activity (RAW264.7 [1]): 77.9% | viability at 24 h, 10 µM [2]: 105% | CC50 at 24 h [3]: > 40 µM

COc1ccc(C(=O)Nc2ccc(I)cc2F)c(OC)c1
Activity (RAW264.7 [1]): 92.4% | viability at 24 h, 10 µM [2]: 95% | CC50 at 24 h [3]: > 40 µM

O=C(Nc1ccc(-c2ccc(F)cc2F)cc1F)c1ccccc1O
Activity (RAW264.7 [1]): 100.1% | viability at 24 h, 10 µM [2]: 102% | CC50 at 24 h [3]: 28.6 µM

O=C(Nc1ccc(F)cc1F)c1ccccc1
Activity (RAW264.7 [1]): 75.2% | viability at 24 h, 10 µM [2]: 105% | CC50 at 24 h [3]: > 40 µM

COc1ccccc1C(=O)Nc1ccc(Cl)cc1F
Activity (RAW264.7 [1]): 86% | viability at 24 h, 10 µM [2]: 102% | CC50 at 24 h [3]: > 40 µM

COc1ccc(C(=O)Nc2ccc(F)cc2F)cc1
Activity (RAW264.7 [1]): 73.3% | viability at 24 h, 10 µM [2]: 102% | CC50 at 24 h [3]: > 40 µM

COc1ccc2c(=O)n(-c3ccc(Cl)cc3F)c(=O)oc2c1
Activity (RAW264.7 [1]): 36% | viability at 24 h, 10 µM [2]: 100% | CC50 at 24 h [3]: > 40 µM

O=C(Nc1ccc(I)cc1F)c1ccccc1OCc1ccc(F)cc1F
Activity (RAW264.7 [1]): 85.5% | viability at 24 h, 10 µM [2]: 85% | CC50 at 24 h [3]: 32.6 µM

COc1ccc2c(=O)n(-c3ccc(I)cc3F)c(=O)oc2c1
Activity (RAW264.7 [1]): 44.4% | viability at 24 h, 10 µM [2]: 103% | CC50 at 24 h [3]: 30.1 µM

COc1ccc(C(=O)Nc2ccc(Cl)cc2F)c(OC)c1
Activity (RAW264.7 [1]): 60.2% | viability at 24 h, 10 µM [2]: 52.9% | CC50 at 24 h [3]: 13.6 µM

O=C(Nc1ccc(I)cc1F)c1ccccc1O
Activity (RAW264.7 [1]): 70.6% | viability at 24 h, 10 µM [2]: 96.7% | CC50 at 24 h [3]: 23.3 µM

COc1ccc(C(=O)Nc2ccc(F)cc2F)c(OC)c1
Activity (RAW264.7 [1]): 93% | viability at 24 h, 10 µM [2]: 102% | CC50 at 24 h [3]: > 40 µM

COc1ccc(C(=O)Nc2ccc(F)cc2F)c(OCc2ccc(F)cc2F)c1
Activity (RAW264.7 [1]): 66.2% | viability at 24 h, 10 µM [2]: 106% | CC50 at 24 h [3]: > 40 µM

COc1ccccc1C(=O)Nc1ccc(F)cc1F
Activity (RAW264.7 [1]): 89.1% | viability at 24 h, 10 µM [2]: 108% | CC50 at 24 h [3]: > 40 µM

COc1ccc(C(=O)Nc2ccc(F)cc2F)c(O)c1
Activity (RAW264.7 [1]): 74.9% | viability at 24 h, 10 µM [2]: 89.7% | CC50 at 24 h [3]: > 40 µM

COc1ccc(C(=O)Nc2ccc(Cl)cc2F)c(OCc2ccc(F)cc2F)c1
Activity (RAW264.7 [1]): 68.7% | viability at 24 h, 10 µM [2]: 107% | CC50 at 24 h [3]: > 40 µM

COc1ccc(C(=O)Nc2ccc(Cl)cc2F)cc1
Activity (RAW264.7 [1]): 100.4% | viability at 24 h, 10 µM [2]: 106% | CC50 at 24 h [3]: > 40 µM

O=C(Nc1ccc(-c2ccc(Cl)cc2Cl)cc1F)c1ccccc1O
Activity (RAW264.7 [1]): 91.2% | viability at 24 h, 10 µM [2]: 105% | CC50 at 24 h [3]: 29.8 µM
